The subject of series [1] is Mus musculus. Kind of series: Toxicity in mouse assessed as increase in locomotor activity at 50 mg/kg, po up to 5 mins relative to vehicle treated control. The format is organism-based. More on the design: dose 50 mg/kg, route oral. The note with it: in vivo. Summed up:
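Mice were dosed orally at 50 mg/kg and 30 min later placed singly in new 35×35×35 cm plastic cages under dim light with sound attenuation. Activity was logged by a monitoring apparatus at intervals up to 30 min, and the 5 min point was analysed. Mean ± SEM; one-way ANOVA, Scheffe post hoc, versus control.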

For series [2], the target named is 5-hydroxytryptamine receptor 1B (Homo sapiens) (UniProt P28222). Kind of series: Displacement of [I125]CYP from 5HT1B receptor at 10 uM. A digest of the protocol: (§1)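 Radioligand binding panel run by a contract lab (CEREP). Percent inhibition of specific radioligand binding was measured at a single primary test concentration of 10.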
Sequence of 5-hydroxytryptamine receptor 1B (Homo sapiens) (P28222 whole entry): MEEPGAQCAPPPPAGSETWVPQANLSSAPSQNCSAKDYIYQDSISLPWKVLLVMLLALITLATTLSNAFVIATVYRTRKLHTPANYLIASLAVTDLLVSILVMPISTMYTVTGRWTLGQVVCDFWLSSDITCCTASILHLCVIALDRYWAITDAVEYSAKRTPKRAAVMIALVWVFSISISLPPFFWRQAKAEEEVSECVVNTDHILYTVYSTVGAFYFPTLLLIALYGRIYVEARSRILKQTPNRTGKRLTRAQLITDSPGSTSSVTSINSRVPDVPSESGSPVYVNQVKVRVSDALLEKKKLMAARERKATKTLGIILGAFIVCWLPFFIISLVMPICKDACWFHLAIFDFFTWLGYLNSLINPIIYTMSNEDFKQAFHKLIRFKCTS
The target of series [3] is T1, 5-hydroxytryptamine receptor 3A (Homo sapiens) (UniProt P46098).
T1 sequence (whole entry): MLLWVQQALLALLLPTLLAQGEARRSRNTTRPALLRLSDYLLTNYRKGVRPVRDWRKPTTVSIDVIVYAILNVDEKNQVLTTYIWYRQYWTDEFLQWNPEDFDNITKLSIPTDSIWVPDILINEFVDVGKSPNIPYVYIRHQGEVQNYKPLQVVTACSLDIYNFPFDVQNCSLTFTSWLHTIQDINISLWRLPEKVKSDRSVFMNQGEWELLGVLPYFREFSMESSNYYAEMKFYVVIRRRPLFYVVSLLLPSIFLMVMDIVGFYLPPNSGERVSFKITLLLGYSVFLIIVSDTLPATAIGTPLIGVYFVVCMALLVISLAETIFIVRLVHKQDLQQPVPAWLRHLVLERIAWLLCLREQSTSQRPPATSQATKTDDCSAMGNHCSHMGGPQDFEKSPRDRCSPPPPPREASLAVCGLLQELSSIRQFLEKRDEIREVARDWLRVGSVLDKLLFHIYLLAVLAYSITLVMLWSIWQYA
As to the kind of experiment: Displacement of [3H]BRL43694 from human recombinant 5HT3 receptor expressed in CHO cells at 10 uM after 60 mins by liquid scintillation counting. The class given is cell-based. Summed up:
as §1

The target in series [4] is 5-hydroxytryptamine receptor 6 (Homo sapiens) (UniProt P50406). Kind of series: Displacement of [3H]LSD from human recombinant 5HT6 receptor expressed in HEK293 cells at 10 uM after 60 mins by liquid scintillation counting. The class given is cell-based. Summed up: as §1
Sequence of 5-hydroxytryptamine receptor 6 (Homo sapiens) (P50406 whole entry): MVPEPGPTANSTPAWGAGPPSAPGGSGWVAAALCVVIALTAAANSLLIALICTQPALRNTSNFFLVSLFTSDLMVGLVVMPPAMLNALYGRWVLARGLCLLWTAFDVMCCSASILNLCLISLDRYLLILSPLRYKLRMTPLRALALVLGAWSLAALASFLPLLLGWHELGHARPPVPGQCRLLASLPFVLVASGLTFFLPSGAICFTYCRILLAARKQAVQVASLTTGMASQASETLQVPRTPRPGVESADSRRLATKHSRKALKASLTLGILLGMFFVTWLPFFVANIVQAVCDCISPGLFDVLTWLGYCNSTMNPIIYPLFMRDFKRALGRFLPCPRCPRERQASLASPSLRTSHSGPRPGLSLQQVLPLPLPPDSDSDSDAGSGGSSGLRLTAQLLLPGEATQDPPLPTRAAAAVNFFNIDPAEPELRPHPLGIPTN
In series [5] the target is 5-hydroxytryptamine receptor 7 (Homo sapiens) (UniProt P34969). As to the kind of experiment: Displacement of [3H]LSD from human recombinant 5HT7 receptor expressed in CHO cells at 10 uM after 120 mins by liquid scintillation counting. The format is cell-based. A digest of the protocol:
as §1

Series [6] deals with Adrenergic receptor alpha-1 (Rattus norvegicus) (UniProt P15823+P23944+P43140). Kind of series: Displacement of [3H]Prazosin from rat alpha1 adrenergic receptor at 10 uM after 60 mins by liquid scintillation counting. Summed up:
as §1

The target of series [7] is Beta-1 adrenergic receptor (Homo sapiens) (UniProt P08588). As to the kind of experiment: Displacement of [3H](-)CGP12177 beta1 adrenergic receptor at 10 uM. A digest of the protocol: as §1
Sequence of Beta-1 adrenergic receptor (Homo sapiens) (P08588 whole entry, looked up): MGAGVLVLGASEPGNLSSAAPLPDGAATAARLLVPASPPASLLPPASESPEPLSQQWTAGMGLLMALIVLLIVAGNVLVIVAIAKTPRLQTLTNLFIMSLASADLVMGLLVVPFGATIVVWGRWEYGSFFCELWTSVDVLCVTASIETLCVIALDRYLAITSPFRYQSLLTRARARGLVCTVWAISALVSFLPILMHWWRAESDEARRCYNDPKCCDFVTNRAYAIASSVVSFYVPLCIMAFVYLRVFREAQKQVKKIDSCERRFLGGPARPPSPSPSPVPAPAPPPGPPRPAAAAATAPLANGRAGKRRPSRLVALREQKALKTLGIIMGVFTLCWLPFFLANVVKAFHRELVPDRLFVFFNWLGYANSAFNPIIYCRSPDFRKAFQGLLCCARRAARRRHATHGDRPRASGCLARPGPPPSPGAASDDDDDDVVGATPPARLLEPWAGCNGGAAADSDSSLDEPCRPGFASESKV
The target of series [8] is Beta-2 adrenergic receptor (Homo sapiens) (UniProt P07550). As to the kind of experiment: Displacement of [3H](-)CGP12177 beta2 adrenergic receptor at 10 uM. Summed up:
as §1

The target of series [9] is Histamine H1 receptor (Cavia porcellus) (UniProt P31389). As to the kind of experiment: Displacement of [3H]Pyrilamin from guinea pig histamine H1 receptor at 10 uM after 10 mins by liquid scintillation counting. Summed up:
as §1

The target of series [10] is Histamine H2 receptor (Homo sapiens) (UniProt P25021). As to the kind of experiment: Displacement of [I125}APT from histamine H2 receptor at 10 uM. Summed up:
as §1

In series [11] the target is Sodium-dependent noradrenaline transporter (Homo sapiens, UniProt P23975). Kind of series: Inhibition of [3H]noradrenaline uptake at human NET expressed in HEK293 cells after 10 mins by scintillation counting.
Sequence of Sodium-dependent noradrenaline transporter (P23975 whole entry): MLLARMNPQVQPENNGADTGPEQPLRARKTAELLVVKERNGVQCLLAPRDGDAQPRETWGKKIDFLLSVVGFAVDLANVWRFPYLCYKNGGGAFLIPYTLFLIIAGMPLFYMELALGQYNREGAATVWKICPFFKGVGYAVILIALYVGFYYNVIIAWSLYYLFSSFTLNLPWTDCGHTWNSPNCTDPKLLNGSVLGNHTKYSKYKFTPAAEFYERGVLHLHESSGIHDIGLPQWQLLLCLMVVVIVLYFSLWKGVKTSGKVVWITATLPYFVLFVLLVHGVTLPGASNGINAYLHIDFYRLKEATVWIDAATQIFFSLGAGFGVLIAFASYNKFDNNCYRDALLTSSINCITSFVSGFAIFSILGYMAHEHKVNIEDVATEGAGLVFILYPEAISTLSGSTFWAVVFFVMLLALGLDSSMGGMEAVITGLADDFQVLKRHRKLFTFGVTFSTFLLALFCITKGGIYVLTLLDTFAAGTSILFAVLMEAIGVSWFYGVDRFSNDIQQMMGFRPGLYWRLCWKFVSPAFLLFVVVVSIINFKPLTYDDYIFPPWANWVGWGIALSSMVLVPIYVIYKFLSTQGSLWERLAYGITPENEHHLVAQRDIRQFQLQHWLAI
For series [12], the target named is 5-hydroxytryptamine receptor 2B (Homo sapiens) (UniProt P41595). Kind of series: Displacement of [3H]Mesulergine from human recombinant 5HT2B receptor expressed in CHO cells at 10 uM after 30 mins by liquid scintillation counting. The format is cell-based. A digest of the protocol:
as §1

Series [13] has as its target Adrenergic receptor alpha-1 (Rattus norvegicus, UniProt P15823+P23944+P43140). As to the kind of experiment: Displacement of [3H]Prazosin from rat alpha1 adrenergic receptor after 60 mins by liquid scintillation counting. Summed up:
(§2)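 A primary screen at a single concentration was run first; compounds giving >80% inhibition of radioligand binding went on to full concentration–response curves to obtain IC50 (CEREP contract assay).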

Series [14] is described as follows: AUC (0 to infinity) in Sprague-Dawley rat at 1 mg/kg, iv. The class given is ADME, organism-based. More on the design: time infinity, dose 1 mg/kg, route intravenous. Particulars: plasma. A digest of the protocol: (§3)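 Male SD rats, three per group, fasted overnight until 6 h after dosing, were given a single 1 mg/kg iv dose into the femoral vein. Blood was sampled at 5, 15 and 30 min and at 1, 2, 4 and 6 h. Plasma was stored frozen and assayed by LC/MS/MS.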

Series [15] is described as follows: AUC (0 to infinity) in Sprague-Dawley rat at 10 mg/kg, po. The format is ADME, organism-based. Further details: time infinity, dose 10 mg/kg, route oral. The note with it: plasma. Summed up: (§4)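 Male SD rats, three per group, fasted overnight until 6 h post-dose, received a single oral dose of 10 mg/kg. Heparinized blood was drawn at 5, 15 and 30 min and at 1, 2, 4, 6, 8, 12 and 24 h. Plasma was frozen and analysed by LC/MS/MS for Cmax, Tmax, terminal t1/2 and AUC0-inf.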

The nature of series [16]: Elimination half life in Sprague-Dawley rat at 1 mg/kg, iv. The format is ADME, organism-based. Further details: dose 1 mg/kg, route intravenous. The note with it: in vivo, read-out: beta t1/2 (converted). Summed up:
as §3

Series [17] can be described thus: Elimination half life in Sprague-Dawley rat at 10 mg/kg, po. The class given is ADME, organism-based. More on the design: dose 10 mg/kg, route oral. Particulars: in vivo, read-out: beta t1/2 (converted). A digest of the protocol: as §4
A short description of series [18]: Tmax in Sprague-Dawley rat at 10 mg/kg, po. More on the design: dose 10 mg/kg, route oral. Particulars: in vivo. The class given is ADME, organism-based. Summed up:
as §4

Series [19] can be described thus: Cmax in Sprague-Dawley rat at 1 mg/kg, iv. The format is ADME, organism-based. Further details: dose 1 mg/kg, route intravenous. The note with it: in vivo. Summed up:
as §3

Series [20] in a line: Cmax in Sprague-Dawley rat at 10 mg/kg, po. The format is ADME, organism-based. More on the design: dose 10 mg/kg, route oral. The note with it: in vivo. A digest of the protocol: as §4
The nature of series [21]: Oral bioavailability in Sprague-Dawley rat at 10 mg/kg. The format is ADME, organism-based. Particulars: in vivo. A digest of the protocol: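 Bioavailability in male SD rats (n=3 per group, fasted overnight to 6 h post-dose) came from a 10 mg/kg oral dose and a 1 mg/kg iv dose via the femoral vein. Plasma drug levels over time were measured by LC/MS/MS.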
Series [22] concerns the target D(1A) dopamine receptor (Homo sapiens, UniProt P21728). Kind of series: Displacement of [3H]SCH23390 from dopamine D1 receptor. Summed up: as §2

Sequence of 5-hydroxytryptamine receptor 7 (Homo sapiens) (P34969 whole entry): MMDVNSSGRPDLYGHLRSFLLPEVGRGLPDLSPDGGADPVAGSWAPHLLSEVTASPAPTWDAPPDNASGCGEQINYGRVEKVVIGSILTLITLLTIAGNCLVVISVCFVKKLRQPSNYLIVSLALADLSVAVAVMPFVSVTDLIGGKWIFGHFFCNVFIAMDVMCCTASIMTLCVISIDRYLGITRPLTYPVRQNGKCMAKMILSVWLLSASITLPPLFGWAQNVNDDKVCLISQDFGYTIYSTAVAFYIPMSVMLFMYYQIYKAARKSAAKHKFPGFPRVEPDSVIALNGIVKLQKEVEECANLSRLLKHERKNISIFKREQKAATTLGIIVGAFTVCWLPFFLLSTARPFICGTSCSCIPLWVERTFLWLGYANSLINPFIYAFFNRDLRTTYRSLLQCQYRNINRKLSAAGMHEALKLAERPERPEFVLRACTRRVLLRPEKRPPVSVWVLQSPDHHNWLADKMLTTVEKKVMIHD
Sequence of Histamine H2 receptor (Homo sapiens) (P25021 whole entry): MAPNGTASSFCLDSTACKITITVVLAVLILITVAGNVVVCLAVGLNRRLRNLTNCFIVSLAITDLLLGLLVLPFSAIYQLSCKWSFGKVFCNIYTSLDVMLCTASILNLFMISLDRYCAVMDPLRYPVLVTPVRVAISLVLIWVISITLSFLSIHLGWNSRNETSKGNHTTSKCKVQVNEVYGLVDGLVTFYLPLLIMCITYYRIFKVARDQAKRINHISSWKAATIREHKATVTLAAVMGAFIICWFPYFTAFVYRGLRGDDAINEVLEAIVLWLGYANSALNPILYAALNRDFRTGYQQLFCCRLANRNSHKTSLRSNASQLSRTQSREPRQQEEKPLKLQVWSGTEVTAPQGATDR
Sequence of Beta-2 adrenergic receptor (Homo sapiens) (P07550 whole entry, looked up): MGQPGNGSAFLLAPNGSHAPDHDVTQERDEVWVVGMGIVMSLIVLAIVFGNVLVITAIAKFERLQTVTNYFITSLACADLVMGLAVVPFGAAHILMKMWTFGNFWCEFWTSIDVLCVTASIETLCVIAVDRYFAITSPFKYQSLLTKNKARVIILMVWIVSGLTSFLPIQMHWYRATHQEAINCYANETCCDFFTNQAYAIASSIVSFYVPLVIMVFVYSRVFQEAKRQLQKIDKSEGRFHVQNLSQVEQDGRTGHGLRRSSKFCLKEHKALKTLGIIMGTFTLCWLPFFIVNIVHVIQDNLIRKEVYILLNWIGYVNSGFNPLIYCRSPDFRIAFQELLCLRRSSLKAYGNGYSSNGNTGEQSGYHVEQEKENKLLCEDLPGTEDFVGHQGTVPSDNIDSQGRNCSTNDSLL
Sequence of 5-hydroxytryptamine receptor 2B (Homo sapiens) (P41595 whole entry): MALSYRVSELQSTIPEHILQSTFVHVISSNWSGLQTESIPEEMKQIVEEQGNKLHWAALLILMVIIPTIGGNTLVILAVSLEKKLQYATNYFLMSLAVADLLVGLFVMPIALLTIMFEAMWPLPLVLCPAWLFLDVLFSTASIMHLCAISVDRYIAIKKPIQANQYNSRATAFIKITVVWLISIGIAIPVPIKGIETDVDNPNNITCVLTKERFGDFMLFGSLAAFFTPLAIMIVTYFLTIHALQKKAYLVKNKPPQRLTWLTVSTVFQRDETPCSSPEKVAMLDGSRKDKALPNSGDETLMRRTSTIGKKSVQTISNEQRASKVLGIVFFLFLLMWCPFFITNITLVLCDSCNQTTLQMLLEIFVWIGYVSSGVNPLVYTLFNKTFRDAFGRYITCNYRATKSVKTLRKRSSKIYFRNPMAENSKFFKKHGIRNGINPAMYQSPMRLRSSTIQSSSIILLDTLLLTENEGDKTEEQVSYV
Sequence of Histamine H1 receptor (Cavia porcellus) (P31389 whole entry): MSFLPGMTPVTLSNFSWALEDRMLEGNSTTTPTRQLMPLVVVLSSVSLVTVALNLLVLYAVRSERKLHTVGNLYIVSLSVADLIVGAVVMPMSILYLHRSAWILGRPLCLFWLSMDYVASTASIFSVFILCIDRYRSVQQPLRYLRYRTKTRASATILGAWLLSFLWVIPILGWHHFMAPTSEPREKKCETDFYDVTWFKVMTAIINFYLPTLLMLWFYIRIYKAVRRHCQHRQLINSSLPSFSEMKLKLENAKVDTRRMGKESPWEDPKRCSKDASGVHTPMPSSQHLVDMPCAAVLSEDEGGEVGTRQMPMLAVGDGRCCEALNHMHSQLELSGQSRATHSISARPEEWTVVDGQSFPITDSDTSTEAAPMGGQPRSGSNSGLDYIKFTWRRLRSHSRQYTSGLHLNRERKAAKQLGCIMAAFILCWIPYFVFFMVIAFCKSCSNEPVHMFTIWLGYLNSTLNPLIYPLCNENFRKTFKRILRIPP
Sequence of D(1A) dopamine receptor (P21728 whole entry): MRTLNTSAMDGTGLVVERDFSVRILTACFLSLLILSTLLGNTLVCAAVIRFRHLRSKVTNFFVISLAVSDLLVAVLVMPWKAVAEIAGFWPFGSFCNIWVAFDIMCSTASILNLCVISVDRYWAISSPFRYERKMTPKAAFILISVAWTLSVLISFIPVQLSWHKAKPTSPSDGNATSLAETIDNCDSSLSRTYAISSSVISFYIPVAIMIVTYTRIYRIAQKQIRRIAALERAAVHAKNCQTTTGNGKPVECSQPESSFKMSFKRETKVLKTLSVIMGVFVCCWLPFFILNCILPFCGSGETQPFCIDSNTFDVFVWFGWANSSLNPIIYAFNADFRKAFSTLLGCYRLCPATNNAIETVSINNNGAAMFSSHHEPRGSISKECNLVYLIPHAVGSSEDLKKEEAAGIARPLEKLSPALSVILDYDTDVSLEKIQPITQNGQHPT

In the case of `COc1ccc2cc(C(O)CCN3CC=C(Cc4ccccc4)CC3)ccc2c1Cl` (racemic), the Activity entry in series [1] was “Non-toxic”. The inhibition in [2] was 10.2%; in series [3], 0.5%; in series [4] it was -0.9%; in series [5], 5.8%; in [6] it was 45.6%; in [7], 46.7%. The inhibition in series [8] is 28.5%; in series [9], 10.6%; in [10], 33.2%. Moreover, the IC50 in [11] came out at 0.42 µM.

Regarding `OC(CCN1CCC(O)(Cc2ccccc2)CC1)c1ccc(Cl)c(Cl)c1` (racemic), in [1], the Activity result is “Non-toxic”. Further, the inhibition in series [2] is 9.7%; in series [12] it was 4.9%; in series [3] it was 14.1%; in [4] it was 14.8%; in series [5] it was 19.2%; in series [6] it was 84.3%. The inhibition in [7] turned out to be 15.3%; in [8] it was 14.7%; in series [9] it was 12.5%; in series [10], 6.7%. The IC50 in series [13] was 8 µM; in [11] it was 0.265 µM. The AUC(0-inf) in [14] was determined as 1.23 µg·h/mL; in series [15], 5.44 µg·h/mL. Also, the half-life in series [16] was 2.3 h; in [17], 2.9 h. Besides, the Tmax in series [18] came out at 0.7 h. The Cmax in [19] is 0.75 µg/mL; in [20], 0.897 µg/mL. In [21], this compound gave a bioavailability of 44.1%.

As for `OC(CCN1CC=C(Cc2ccccc2)CC1)c1ccc(Cl)c(Cl)c1` (racemic), in [1], the Activity entry was “Non-toxic”. Further, the inhibition in [2] stood at 0.6%; in series [12], 33.5%; in series [3], 25.1%; in series [4], 1.9%; in series [5] it was 0.5%; in series [6] it was 35.6%. The inhibition in series [7] came to 58.9%; in series [8], 62.3%; in series [9], 31.2%; in series [10], 15.6%. In series [11], this compound returned an IC50 of 0.178 µM.

Regarding `OC(CCN1CC=C(Cc2ccccc2)CC1)c1csc2ccccc12` (racemic), the Activity result in series [1] is given as “Non-toxic”. For the same compound, the inhibition in series [2] worked out at 6.5%; in series [12], 14.5%; in series [3] it was 8.3%; in series [4], 16.8%; in series [5], 29.7%; in series [6], 51.2%. Further, the inhibition was 33.4% in series [7], 49.8% in series [8], 45.3% in [9] and 14.9% in series [10]. In addition, the AUC(0-inf) in series [14] came to 1.02 µg·h/mL; in [15] it was 5.72 µg·h/mL. Moreover, the half-life in series [16] was 2.5 h; in [17] it was 3.5 h. Besides, the Tmax in [18] turned out to be 0.5 h. The Cmax stood at 0.653 µg/mL in [19] and 0.923 µg/mL in [20]. In series [21], this compound came in with a bioavailability of 55.8%. This compound came in with an IC50 in [11] of 0.385 µM.

As for `OC(CCN1CC=C(Cc2ccccc2)CC1)c1cc2ccccc2s1` (racemic), the Activity result in series [1] is “Non-toxic”. In addition, the inhibition was found to be 6.1% in [12]; 10.6% in series [3]; 53.7% in series [4]; 43.5% in series [5]; 0.8% in series [6]; 41.2% in [7]. The inhibition in series [8] amounted to 16.7%; in series [9], 0.1%; in series [10], 8.2%. For the same compound, the IC50 in [22] was 9.65 µM; in [11], 0.327 µM.

For the origin of these results see ChEMBL document CHEMBL2046296, “Synthesis and antidepressant activity of arylalkanol-piperidine derivatives as triple reuptake inhibitors” (Eur J Med Chem, 2012).
